Only some compounds are listed: those with a hit (about 3.2% of all), similar ones and a draw of the others.
SMARCA2 activ = increases SMARCA2 function in MMTV reporter cells. 370,000 tested, 1% active. AID 652017. MG213 cells, MMTV-luciferase reporter, dexamethasone, overnight. activation, % at 9.1 µM; in the data active = activation above about 7.8%;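 also: 0% = vehicle wells and 100% = reference activator wells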
NR2E3 ag-1 = activates human NR2E3 receptor. Q9Y5X4. CHO-S Gal4-NCOR/VP16-NR2E3 two-hybrid, luciferase. inhibition of corepressor binding, % at 3.98 µM. 360,000 tested, 0.35% active. AID 602229;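 active = inhibition above the mean of all tested compounds plus 3 SD, cut at about 70% in these data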;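 also: 0% = DMSO with NR2E3 transfected cells and 100% = cells lacking NR2E3 construct; higher means lower luciferase signal from less NR2E3 corepressor binding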
Target sequence (Q9Y5X4 whole entry, looked up, the tested form may be a part): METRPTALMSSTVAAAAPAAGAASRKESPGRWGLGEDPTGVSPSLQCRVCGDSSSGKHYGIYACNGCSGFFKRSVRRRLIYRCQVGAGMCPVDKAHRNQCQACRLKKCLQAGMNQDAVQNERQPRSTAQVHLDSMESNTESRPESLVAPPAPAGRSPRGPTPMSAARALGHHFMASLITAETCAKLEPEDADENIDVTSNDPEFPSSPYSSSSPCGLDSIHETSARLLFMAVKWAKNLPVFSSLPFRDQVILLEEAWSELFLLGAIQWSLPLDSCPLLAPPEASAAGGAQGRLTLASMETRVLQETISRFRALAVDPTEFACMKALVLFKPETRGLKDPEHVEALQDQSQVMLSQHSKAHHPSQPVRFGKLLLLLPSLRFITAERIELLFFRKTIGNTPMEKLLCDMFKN
DAX1 inh-1 = inhibitors of human orphan nuclear receptor DAX1 (NR0B1) | inhibition, % at 6.75 µM | HEK293 Gal4-DAX1 luciferase reporter, luminescence | AID 504766 | 340,000 tested, 0.99% active;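 active = inhibition above the mean over all tested compounds plus 3 SD, cut at about 4.2% in these data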;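 also: 0% = DAX1-transfected cells with DMSO and 100% = empty-vector control cells with DMSO; inhibition shows as a rise in luminescence from relieved DAX1 repression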
DAX1 inh-2 = inhibitors of DAX1 repression of SF-1 activated StAR promoter; HEK293T StAR-luciferase reporter, SF-1/DAX-1 repression relief; inhibition, % at 6.8 µM; 370,000 tested, 1.1% active;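 active = inhibition above the mean over all tested compounds plus 3 SD, cut at about 3.6% in these data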;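 also: 0% = DAX-1 cells with DMSO and 100% = cells lacking DAX-1 with DMSO; higher inhibition means more luminescence from relief of DAX-1 repression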
NR2E3 ag-2 = activates human photoreceptor nuclear receptor NR2E3. inhibition of corepressor binding, % at 4.78 µM. 320,000 tested, 0.12% active. GST-NR2E3/biotin-RetCOR TR-FRET, 1536-well. Q9Y5X4;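 active = percent inhibition above the cutoff of mean plus 3 SD of all tested compounds, set per screening campaign, cut at about 20% in these data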;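 also: 0% = DMSO wells and 100% = biotin wells as full block of FRET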
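Material – GST-tagged NR2E3 plus biotinylated RetCOR corepressor · Quantity – NR2E3 fusion 1.35 nM · Times – 5 h incubation at 4 °C · Medium – pH 7.5 Tris-based buffer · Technique – TR-FRET, Eu(K)-anti-GST donor, streptavidin-D2 acceptor, ex 340, em 617/671 nm · Benchmarks – high control biotin, low control 0.6% DMSO · Format – 1536-well plates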
GASC-1 inh = inhibitors of human GASC-1 (JMJD2C) demethylase | Q9H3R0 | GST-JMJD2C(1-420) H3K9me3 demethylation, DELFIA europium | inhibition, % at 2.35 µM | 330,000 tested, 0.069% active | AID 2099;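 active = more than half of a compound's replicate wells show inhibition beyond 50%, single wells judged on their own value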;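 also: signal counts dimethyl H3K9 product captured on neutravidin plate; 0% = median of DMSO wells and 100% = 0.3 times that DMSO median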
* marks the source's active call; other numbers are inactive results; i = inactive; . = no result given.

SMILES	SMARCA2 activ	NR2E3 ag-1	DAX1 inh-1	DAX1 inh-2	NR2E3 ag-2	GASC-1 inh
CC(=O)c1cccc(NC(=O)CN(C)S(=O)(=O)c2ccc3c(c2)CC(C)N3C(C)=O)c1 (stereo not drawn)	-2	10	0	-1	0	-1
CCCSc1nsc(NC(=O)c2cccnc2OCC)n1	-2	-19	5.8*	0	0	3
CCCCNC(=O)C[C@H]1C[C@@]2(C(=O)OC)C(=C[C@H](C(C)(C)C)O[C@@H]2C)N(Cc2ccc(Cl)cc2Cl)C1=O	-5	.	.	-1	.	.
CC(=O)Nc1sc(N/N=C/c2ccccc2)nc1-c1ccc(C)cc1	1	-11	5.0*	1	0	0
CCc1cccc(C)c1NC(=O)CSc1n[nH]c(N)n1	-4	-17	0	4.2*	.	5
O=C(NC(=S)Nc1cccnc1)c1cccs1	-1	5	1	-2	2	-1
O=C(NCCc1ccc(Cl)cc1)c1ccc2ccccc2n1	-1	-101	0	0	1	-3
Cc1cccc(CN2CCc3c([nH]c4ccccc34)C2CC(C)C)n1 (stereo not drawn)	0	10	4.7*	0	-2	-3
CCNC(=O)N(C)[C@H]1C[C@H]2c3[nH]c4cccc(-c5cccc(F)c5)c4c3CCN2C(=O)[C@H]1[C@H](C)O	2	.	.	-2	.	.
CC(C)(C)OC(=O)NCc1ccccc1/C=C/S(=O)(=O)NC1CCCC1	-3	.	.	-1	.	.
COc1cc(/C=C2\SC(N)=NC2=O)cc(Cl)c1O	-3	5	4.4*	0	-9	8
CC1CCc2c(sc(/N=C/N(C)C)c2C#N)C1 (stereo not drawn)	2	-92	4.7*	0	6	10
COc1ccc(OC)c(Nc2nc(-c3cccs3)cs2)c1	3	-7	-1	0	0	51*
COC(=O)c1cc(N=Cc2c(O)c3ccccc3oc2=O)cc(C(=O)OC)c1	.	-27	9.2*	.	-1	7
CCCCCN1CCCCC(NC(=O)c2ccccc2C)C1=O (stereo not drawn)	-1	.	.	0	.	.
O=C(CCO)c1ccc(O)cc1	2	-17	4.3*	1	14	1
CC(=O)CC[C@@H]1CC[C@]2(CCCN(S(C)(=O)=O)C2)O1	-1	.	.	-1	.	.
C/C(=N\NC(=O)c1c(Cl)cnn1C)c1cccnc1	4	-100	2	4.3*	.	-6
O=C(Nc1ccc(Cl)cc1)OCCN1CCOCC1	2	-30	3	0	.	.
CC(=O)Nc1ccc(S(=O)(=O)N2CCN(c3ncccn3)CC2)cc1	0	13	6.0*	-1	1	7
COc1cccc2c1OC1(CCN(C(C)C)CC1)N1N=C(c3cccnc3)CC21 (stereo not drawn)	4	-27	6.8*	0	0	2
COc1cc(OC)cc(-c2nc3cc(C)ccc3o2)c1	8	-137	2	3.8*	-1	-2
Cc1ccc(NC(=O)C2COc3ccccc3O2)cc1C (stereo not drawn)	.	0	4.9*	.	3	-6
C=CCNC(=O)C12CCC(C)(C(=O)[C@H]1Br)C2(C)C (stereo partly drawn)	-2	-9	6.9*	0	-2	1
COC(=O)[C@]12C[C@H](CC(=O)NCCCN3CCCC3=O)C(=O)N(Cc3ccc(Cl)cc3Cl)C1=C[C@H](C1CCCC1)O[C@@H]2C	-1	.	.	-1	.	.
c1csc(-c2noc(COc3ccc4c(c3)CCCC4)n2)c1	5	-119	4	4.0*	-2	-5
CC(C)(C)c1ccc(S(=O)(=O)N2CCCC2C(=O)N2CCc3ccccc3C2)cc1 (stereo not drawn)	1	.	.	0	.	.
CCCNC(=O)/C=C/c1ccc(C(C)C)cc1	2	-91	5.0*	1	-2	13
COc1cccc(OC(C)CCN2CCC(C(O)(c3ccccc3)c3ccccc3)CC2)c1 (stereo not drawn)	-3	.	.	-1	.	.
Cc1c(N)cccc1-n1cnnn1	1	-10	0	0	2	i
